Structures can show the parent of a compound that is named as a salt.
Assays:
Keap1/Nrf2 = Keap1/Nrf2 (Homo sapiens, UniProt Q14145+Q16236); test: Activation of NRF2 in human U2OS cells co-expressing Keap1 (unknown origin) assessed as induction of NRF2 translocation to nucleus incubated for 6 hrs by beta-galactosidase based chemiluminescent assay; format: cell-based
In short: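 PathHunter U2OS cells engineered to co-express enzyme donor-tagged NRF2 and nuclear-localized enzyme acceptor; Nrf2 nuclear translocation reconstitutes β-galactosidase. Cells in 96-well plates exposed to a range of compound concentrations for 6 h at room temperature (20–23 °C), then 1 h with detection reagent in the dark; chemiluminescence (RLU) read. EC50 from concentration-response curve, mean ± SEM, triplicate.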

[1] = target: T1, Nuclear factor erythroid 2-related factor 2 (Mus musculus) (UniProt Q60795); test: Activation of NRF2 in mouse BV2 cells assessed as upregulation of HO1 at 20 uM by ELISA relative to control; format: cell-based
T1 sequence (whole entry): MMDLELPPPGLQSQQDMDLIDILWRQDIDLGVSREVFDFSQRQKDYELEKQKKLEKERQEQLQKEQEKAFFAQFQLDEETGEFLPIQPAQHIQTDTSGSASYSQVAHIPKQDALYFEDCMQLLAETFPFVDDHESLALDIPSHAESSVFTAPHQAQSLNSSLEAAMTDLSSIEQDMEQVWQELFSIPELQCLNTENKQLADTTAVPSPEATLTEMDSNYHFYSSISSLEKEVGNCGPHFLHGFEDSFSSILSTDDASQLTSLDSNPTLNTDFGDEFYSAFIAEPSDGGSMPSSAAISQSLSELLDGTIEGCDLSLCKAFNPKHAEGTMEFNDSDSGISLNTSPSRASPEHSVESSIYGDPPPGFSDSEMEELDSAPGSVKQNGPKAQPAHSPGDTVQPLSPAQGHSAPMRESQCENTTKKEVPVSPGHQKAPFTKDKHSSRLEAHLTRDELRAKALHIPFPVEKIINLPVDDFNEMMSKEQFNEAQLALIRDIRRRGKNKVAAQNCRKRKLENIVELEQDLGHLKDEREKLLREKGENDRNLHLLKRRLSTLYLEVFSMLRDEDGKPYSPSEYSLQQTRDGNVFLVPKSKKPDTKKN

Keap1/Nrf2, sequence (Q16236 whole entry): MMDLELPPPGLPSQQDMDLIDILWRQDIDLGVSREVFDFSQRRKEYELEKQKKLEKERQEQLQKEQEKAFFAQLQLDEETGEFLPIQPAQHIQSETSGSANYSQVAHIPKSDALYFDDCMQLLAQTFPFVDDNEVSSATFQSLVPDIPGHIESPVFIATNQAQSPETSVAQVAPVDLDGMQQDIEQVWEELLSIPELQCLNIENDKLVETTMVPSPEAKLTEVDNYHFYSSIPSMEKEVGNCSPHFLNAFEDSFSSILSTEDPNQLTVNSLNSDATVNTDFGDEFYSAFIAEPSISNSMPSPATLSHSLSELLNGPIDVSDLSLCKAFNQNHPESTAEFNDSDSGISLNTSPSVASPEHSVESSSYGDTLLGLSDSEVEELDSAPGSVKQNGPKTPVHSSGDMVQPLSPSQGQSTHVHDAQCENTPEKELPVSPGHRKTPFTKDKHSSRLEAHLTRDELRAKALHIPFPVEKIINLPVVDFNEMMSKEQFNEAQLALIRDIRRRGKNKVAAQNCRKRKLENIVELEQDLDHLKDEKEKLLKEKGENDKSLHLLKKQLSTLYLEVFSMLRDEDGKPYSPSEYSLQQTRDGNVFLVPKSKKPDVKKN
Keap1/Nrf2, sequence (Q14145 whole entry): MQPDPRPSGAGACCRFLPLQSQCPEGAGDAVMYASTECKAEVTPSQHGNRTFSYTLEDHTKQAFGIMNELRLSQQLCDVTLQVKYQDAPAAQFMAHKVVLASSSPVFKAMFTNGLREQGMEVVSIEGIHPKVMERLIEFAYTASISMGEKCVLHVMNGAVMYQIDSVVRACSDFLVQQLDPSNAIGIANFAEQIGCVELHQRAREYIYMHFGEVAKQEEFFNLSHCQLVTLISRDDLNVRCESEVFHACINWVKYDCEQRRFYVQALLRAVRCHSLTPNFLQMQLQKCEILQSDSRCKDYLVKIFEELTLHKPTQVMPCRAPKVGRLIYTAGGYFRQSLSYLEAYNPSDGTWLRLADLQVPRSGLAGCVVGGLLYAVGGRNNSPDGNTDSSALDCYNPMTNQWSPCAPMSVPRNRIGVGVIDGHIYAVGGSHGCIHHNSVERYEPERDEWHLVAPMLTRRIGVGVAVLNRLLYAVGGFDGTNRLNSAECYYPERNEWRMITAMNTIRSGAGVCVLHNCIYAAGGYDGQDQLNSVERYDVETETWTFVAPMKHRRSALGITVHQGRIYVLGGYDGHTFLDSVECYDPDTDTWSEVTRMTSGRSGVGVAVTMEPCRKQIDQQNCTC

Compound	EC50 (Keap1/Nrf2)	Activity [1]
O=C(/C=C/c1ccccc1C(F)(F)F)c1ccc(OCC(=O)N2CCOCC2)cc1	1.06 µM	–
CN(C)C(=O)COc1ccc(C(=O)/C=C/c2ccccc2C(F)(F)F)cc1	1.12 µM	–
O=C(/C=C/c1ccccc1C(F)(F)F)c1cccc(OCCCN2CCOCC2)c1	2.3 µM	–
CN(C)C(=O)COc1ccc(C(=O)/C=C/c2cccnc2)cc1	1.46 µM	–
CN1CCN(C(=O)COc2ccc(C(=O)/C=C/c3ccccc3Cl)cc2)CC1	0.97 µM	–
O=C(/C=C/c1ccccn1)c1ccc(OCC(=O)N2CCOCC2)cc1	1.23 µM	–
COC(=O)/C=C/C(=O)OC [DIMETHYL FUMARATE]	5.11 µM	–
COc1ccccc1/C=C/C(=O)c1ccc(OCC(=O)N2CCN(C)CC2)cc1	1.91 µM	–
CN1CCN(C(=O)COc2ccc(C(=O)/C=C/c3ccccc3F)cc2)CC1	1.54 µM	–
O=C(/C=C/c1ccc(C(F)(F)F)cc1)c1ccc(OCCCN2CCOCC2)cc1	2.43 µM	–
CN1CCN(C(=O)COc2ccc(C(=O)/C=C/c3ccccc3)cc2)CC1	1.8 µM	–
O=C(/C=C/c1cccc(C(F)(F)F)c1)c1ccc(OCCCN2CCOCC2)cc1	2.06 µM	–
CN(C)C(=O)COc1ccc(C(=O)/C=C/c2ccncc2)cc1	1.36 µM	–
CN(C)C(=O)COc1ccc(C(=O)/C=C/c2ccccn2)cc1	1.1 µM	–

Further lines, results first:

EC50 (Keap1/Nrf2)	Activity [1]	Compound
0.99 µM	289%	COc1ccccc1/C=C/C(=O)c1ccc(OCCCN2CCCC2)cc1
> 5 µM	–	O=C(/C=C/c1cccnc1)c1ccc(OCCCN2CCOCC2)cc1
> 5 µM	112%	O=C(/C=C/c1ccccn1)c1ccc(OCCCN2CCOCC2)cc1
5.52 µM	146%	COc1ccccc1/C=C/C(=O)c1ccccc1OCCCN1CCOCC1
3.33 µM	217%	COc1ccccc1/C=C/C(=O)c1ccc(OCCCN2CCN(C)CC2)cc1
6.97 µM	166%	COc1ccc(/C=C/C(=O)c2ccc(OCCCN3CCOCC3)cc2)cc1
1.39 µM	–	O=C(/C=C/c1ccccc1Cl)c1ccc(OCCCN2CCCC2)cc1
2.84 µM	–	O=C(/C=C/c1ccccc1Cl)c1cccc(OCCCN2CCOCC2)c1
2.42 µM	–	O=C(/C=C/c1ccccc1Cl)c1ccc(OCCCN2CCOCC2)cc1
1.36 µM	351%	O=C(/C=C/c1ccccc1C(F)(F)F)c1ccc(OCCCN2CCOCC2)cc1
2.58 µM	–	COc1cccc(/C=C/C(=O)c2ccc(OCCCN3CCOCC3)cc2)c1
1.46 µM	–	COc1ccccc1/C=C/C(=O)c1ccc(OCC(=O)N(C)C)cc1
1.77 µM	–	COc1ccccc1/C=C/C(=O)c1ccc(OCC(=O)N2CCOCC2)cc1
1.72 µM	< 200%	COc1ccccc1/C=C/C(=O)c1cccc(OCCCN2CCOCC2)c1
> 1 µM	–	O=C(/C=C/c1ccccc1C(F)(F)F)c1ccc(OCCCN2CCCC2)cc1
1.63 µM	345%	COc1ccccc1/C=C/C(=O)c1ccc(OCCCN2CCOCC2)cc1
